Reference: PubChem BioAssay
Active and inactive are the calls of the source.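 How the source made its calls, unless noted: active means viability at or below 10% of carrier control in both of two separate runs; inconclusive means viability at or below 10% in only one of the two runs; inactive means the rest.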

Legend:
[1] = Her2 expression decrease, cell viability multiplex – SKBR3 breast tumor cells, AlphaScreen, ATP viability, primary screen (AID 461;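 active means Her2 level under about 52% in both replicate screens, with viability over 70% of control, limit read from the data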;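 on Her2 level: lower value means less Her2 protein in the cells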;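 on viability: percent of carrier control wells set as 100% viability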); details: SKBR3 Her2 protein level, 18-24 h, measured here: SKBR3 viability, ATP luminescence, at 10 µM
[2] = biological target: Receptor tyrosine-protein kinase erbB-2 (Homo sapiens) (UniProt P04626); assay: as above; details: 18-24 h, at 10 µM, stronger effect = lower value
[3] = reduced viability of SK-BR-3 breast cancer cells – cell-based, 24 h, human, pilot screen (AID 572); details: SK-BR-3 viability, CellTiter-Glo luminescence, at 10 µM, stronger effect = lower value;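 further: compound exposure lasted between 18 and 24 h rather than exactly 24 h; 100% = carrier-treated control wells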
[4] = HUVEC growth inhibition – cell-based, human, primary screen (AID 575;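 active means viability at or below 30% in both replicate assays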;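 further: 100% = median of untreated cell wells with 0.1% DMSO on each plate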); details: HUVEC proliferation, CellTiter-Glo luminescence, 72 h; at 10 µM; stronger effect = lower value
In short: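 Test system: primary human umbilical vein endothelial cells. Quantity: 1250 cells/well. Compound: single 10 µM dose, 0.1% DMSO, from 5x medium stock. Timing: 72 h treatment at 37 °C. Detection: ATP-based CellTiter-Glo luminescent read. Benchmarks: vehicle and MePR control wells. Format: 384-well plates coated with collagen.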

[5] = H69AR cell proliferation blockers – human, duplicate replicates, primary screen (AID 580;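 active means viability at or under a set limit in both replicates, limit being median viability minus 3 SD, cut at about 48% in these data, passing the limit was not always enough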;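 further: 100% = mean luminescence of untreated wells and 0% = no signal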); details: H69AR lung tumor cells viability, ATP luminescence, 72 h; at 10 µM; stronger effect = lower value
[6] = MRP1 drug-resistance reversers in H69AR cells – cell-based, doxorubicin co-treatment, pilot screen (AID 601;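 active means viability loss from added drug above about 55%, and viability with drug at most 40%, in both replicates, limit read from the data, passing the limit was not always enough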); details: CellTiter-Glo, 72 h, at 10 µM; for differential viability (reversal): stronger effect = higher value
[7] = yeast transport mutant growth inhibition pilot in 384-well plates, post-Golgi transport modulator project (AID 636; in the data active means inhibition above about 31%); details: absorbance 615 nm, about 18 h, stronger effect = higher value
[8] = growth suppression of yeast trafficking mutant, preliminary HTS, modulators of trafficking downstream of Golgi apparatus project, 1536-format plate, OD 615 nm (AID 637; in the data active means inhibition above about 30%); details: yeast transport mutant growth, absorbance 615 nm, 18 h; stronger effect = higher value
[9] = H69AR cells + 2 uM doxorubicin, measured here: viability with 2 uM doxorubicin, stronger effect = lower value
[10] = H69AR cells, compound alone cytotoxicity

Receptor tyrosine-protein kinase erbB-2 (Homo sapiens), sequence (P04626 whole entry, looked up): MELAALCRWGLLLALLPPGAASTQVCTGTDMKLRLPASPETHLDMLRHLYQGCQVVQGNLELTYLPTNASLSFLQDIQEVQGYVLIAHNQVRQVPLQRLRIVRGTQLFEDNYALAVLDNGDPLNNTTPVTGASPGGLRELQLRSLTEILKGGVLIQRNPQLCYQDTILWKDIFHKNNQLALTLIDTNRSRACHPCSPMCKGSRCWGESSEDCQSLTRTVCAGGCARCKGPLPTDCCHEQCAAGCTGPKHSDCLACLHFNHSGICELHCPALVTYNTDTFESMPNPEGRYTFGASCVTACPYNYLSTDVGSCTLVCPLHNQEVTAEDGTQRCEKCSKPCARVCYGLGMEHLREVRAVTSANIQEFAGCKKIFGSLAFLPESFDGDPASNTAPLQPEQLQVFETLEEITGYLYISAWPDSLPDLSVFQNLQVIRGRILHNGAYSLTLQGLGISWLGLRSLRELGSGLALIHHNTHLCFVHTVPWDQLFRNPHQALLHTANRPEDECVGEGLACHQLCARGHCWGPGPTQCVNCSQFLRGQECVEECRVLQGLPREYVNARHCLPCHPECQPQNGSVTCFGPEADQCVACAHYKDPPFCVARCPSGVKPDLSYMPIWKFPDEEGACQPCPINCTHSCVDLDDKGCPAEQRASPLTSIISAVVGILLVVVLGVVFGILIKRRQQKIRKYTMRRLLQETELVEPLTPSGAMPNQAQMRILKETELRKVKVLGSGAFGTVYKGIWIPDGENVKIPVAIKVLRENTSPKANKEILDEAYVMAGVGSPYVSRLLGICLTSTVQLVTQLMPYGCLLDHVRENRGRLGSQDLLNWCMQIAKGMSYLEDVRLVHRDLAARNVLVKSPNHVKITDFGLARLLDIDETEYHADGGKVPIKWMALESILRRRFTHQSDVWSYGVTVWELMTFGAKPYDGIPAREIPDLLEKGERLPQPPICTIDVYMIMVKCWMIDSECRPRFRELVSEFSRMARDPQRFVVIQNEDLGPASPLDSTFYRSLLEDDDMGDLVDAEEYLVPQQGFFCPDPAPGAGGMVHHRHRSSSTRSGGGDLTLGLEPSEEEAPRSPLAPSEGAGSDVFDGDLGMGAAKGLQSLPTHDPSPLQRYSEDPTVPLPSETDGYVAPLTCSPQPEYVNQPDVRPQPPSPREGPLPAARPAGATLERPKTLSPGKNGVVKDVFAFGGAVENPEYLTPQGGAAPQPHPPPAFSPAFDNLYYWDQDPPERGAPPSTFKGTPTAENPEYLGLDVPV

Row | SMILES | viability [1] [%] | Her2 level [2] | viability [3] | viability [4] | viability [5] | differential viability (reversal) ([6]; H69AR cells + 2 uM doxorubicin) | viability [6, 9] [%] | viability [6, 10] [%] | inhibition [7] | inhibition [8]
1 | Cc1nnc(SCCn2c(N3CC(C)CC(C)C3)nc3c2c(=O)n(C)c(=O)n3C)s1 (stereo not given) | 106 | 99.5% (inactive) | 106% (inactive) | 93.8% (inactive) | 95.9% (inactive) | -2.37% (inactive) | 98.2 | 95.9 | 0.26% (inactive) | 24.7% (inactive)
2 | Cc1nn(-c2ccc(F)cc2)c2sc(C(=O)OCC(=O)N3CCC(C)CC3)cc12 | 93 | 102% (inactive) | 93% (inactive) | 76.8% (inactive) | 102% (inactive) | 9.16% (inactive) | 92.6 | 102 | -3.87% (inactive) | -5.81% (inactive)
3 | CCOC(=O)COc1ccc(S(=O)(=O)Nc2ccc3c(c2)OCO3)cc1 | 164 | 113% (inactive) | 164% (inactive) | 10.4% (active) | 91% (inactive) | -1.11% (inactive) | 92.1 | 91 | -4.21% (inactive) | 9.02% (inactive)
4 | O=C(NCC(=O)N1CCC(N2CCCCC2)CC1)C1CCCCC1 | 88.5 | 108% (inactive) | 88.5% (inactive) | 106% (inactive) | 94.4% (inactive) | 1.99% (inactive) | 92.5 | 94.4 | -5.84% (inactive) | -4.43% (inactive)
5 | CCN(CC)C(=O)c1sc(NC(=O)c2ccco2)c(C#N)c1C | 99.5 | 103% (inactive) | 99.5% (inactive) | 88% (inactive) | 79.3% (inactive) | -7.3% (inactive) | 86.6 | 79.3 | -4.74% (inactive) | -7.26% (inactive)
6 | N#CCSc1nc2c(c(C3CC=CCC3)c1C#N)CCC2 (stereo not given) | 88.5 | 81.5% (inactive) | 88.5% (inactive) | 63.4% (inactive) | 100% (inactive) | 12.8% (inactive) | 87.2 | 100 | -3.07% (inactive) | -1.94% (inactive)
7 | CC1=Nn2c(nnc2-c2cc(-c3ccccc3)n[nH]2)SC1 | 97.5 | 78% (inactive) | 97.5% (inactive) | 94.3% (inactive) | 91.4% (inactive) | 7.02% (inactive) | 84.4 | 91.4 | -3.47% (inactive) | 7.05% (inactive)
8 | COc1cc(C(c2sc3nc(C)nn3c2O)N2CC(C)CC(C)C2)cc(OC)c1OC (stereo not given) | 78 | 98.5% (inactive) | 78% (inactive) | 98.8% (inactive) | 103% (inactive) | 0.2% (inactive) | 103 | 103 | 0.9% (inactive) | 0.17% (inactive)
9 | COc1ccc(-c2cc3n(n2)CCc2nc4ccccc4n2-3)cc1 | 95.5 | 70% (inactive) | 95.5% (inactive) | 87% (inactive) | 93.3% (inactive) | 6.67% (inactive) | 86.7 | 93.3 | -5.2% (inactive) | 0.48% (inactive)
10 | CCc1ccccc1NC(=O)C(C#N)Cc1cccnc1 (stereo not given) | 90 | 88.5% (inactive) | 90% (inactive) | 97.4% (inactive) | 94.6% (inactive) | -1.77% (inactive) | 96.3 | 94.6 | -2.57% (inactive) | -0.49% (inactive)
11 | CCOc1ccc2[nH]c(=O)c(C(c3nnnn3CC3CCCO3)N3CCc4ccccc4C3)cc2c1 (stereo not given) | 97 | 82.5% (inactive) | 97% (inactive) | 81.1% (inactive) | 85.8% (inactive) | 36.5% (inactive) | 49.2 | 85.8 | -4.93% (inactive) | 2.62% (inactive)
12 | CN(c1ccccc1)S(=O)(=O)c1ccc(C(=O)OCC(=O)NCc2ccco2)cc1 | 95.5 | 112% (inactive) | 95.5% (inactive) | 88.5% (inactive) | 74.4% (inactive) | -10.4% (inactive) | 84.8 | 74.4 | 2.03% (inactive) | 16.4% (inactive)
13 | Cc1ccc(S(=O)(=O)NCC(=O)N(CC(=O)NCc2ccccc2)CC2CCCO2)cc1 (stereo not given) | 110 | 91.5% (inactive) | 110% (inactive) | 108% (inactive) | 104% (inactive) | 17.9% (inactive) | 86.2 | 104 | -3.65% (inactive) | 3.49% (inactive)
14 | CC(C)OC(=O)CSc1nnc(Cc2ccccc2)n1Cc1ccco1 | 92.5 | 91.5% (inactive) | 92.5% (inactive) | 84.7% (inactive) | 92.4% (inactive) | 6.06% (inactive) | 86.3 | 92.4 | -4.27% (inactive) | 14.1% (inactive)
15 | COC(=O)c1ccc(CSc2nnc(-c3ccncc3)o2)o1 | 110 | 69% (inactive) | 110% (inactive) | 87.8% (inactive) | 100% (inactive) | 4.48% (inactive) | 95.8 | 100 | -4.8% (inactive) | 1.48% (inactive)
16 | COc1ccc2c(=O)c3c(=O)n(Cc4ccco4)c(C(C)C)nc3oc2c1 | 96 | 93% (inactive) | 96% (inactive) | 101% (inactive) | 99.4% (inactive) | 9.28% (inactive) | 90.1 | 99.4 | -3.73% (inactive) | -9.52% (inactive)
17 | O=C(Cn1nnc(-c2cc(Cl)ccc2-n2cnnn2)n1)N1CCCc2ccccc21 | 116 | 99.5% (inactive) | 116% (inactive) | 95.7% (inactive) | 96.4% (inactive) | 9.45% (inactive) | 87 | 96.4 | -2.47% (inactive) | 10.8% (inactive)
18 | CCNCCNC(=O)c1c(O)c2ccccc2n(CC)c1=O | 126 | 90.5% (inactive) | 126% (inactive) | 84.7% (inactive) | 89.1% (inactive) | 4.78% (inactive) | 84.3 | 89.1 | -4.87% (inactive) | 0.81% (inactive)
19 | COc1ccc(-n2ncc3c(=O)n(CC(=O)OCc4ccccc4)cnc32)cc1 | 83 | 104% (inactive) | 83% (inactive) | 99.1% (inactive) | 97.8% (inactive) | 12% (inactive) | 85.8 | 97.8 | 0% (inactive) | 0.5% (inactive)
20 | CCOC(=O)CNS(=O)(=O)c1c(C)noc1C | 110 | 104% (inactive) | 110% (inactive) | 70.6% (inactive) | 107% (inactive) | 20.6% (inactive) | 86.2 | 107 | -4.47% (inactive) | 2.73% (inactive)
21 | COc1cc(NC(=O)Cc2nn(C)c(=O)c3ccccc23)cc(OC)c1 | 87.5 | 91.5% (inactive) | 87.5% (inactive) | 73% (inactive) | 84.3% (inactive) | -2.83% (inactive) | 87.1 | 84.3 | -2.24% (inactive) | -2.9% (inactive)
22 | CN(C)CCCn1c(N)c(C#N)c2nc(C#N)c(C#N)nc21 | 179 | 47.5% (active) | 179% (inactive) | 66.9% (inactive) | 90.1% (inactive) | -3.03% (inactive) | 93.1 | 90.1 | -1.89% (inactive) | -1.75% (inactive)
23 | O=C(Cc1cccs1)Nc1nnc(CCc2ccccc2)s1 | 110 | 91.5% (inactive) | 110% (inactive) | 88.7% (inactive) | 80.7% (inactive) | -5.74% (inactive) | 86.4 | 80.7 | -0.78% (inactive) | -0.5% (inactive)
24 | COc1cccc(NC(=O)CSc2nnc(-c3cc(-c4ccccn4)nc4ccccc34)o2)c1 | 94.5 | 85% (inactive) | 94.5% (inactive) | 81% (inactive) | 76.4% (inactive) | -3.28% (inactive) | 79.7 | 76.4 | -1.22% (inactive) | -4.6% (inactive)
25 | O=C(CSc1nnnn1-c1ccc2c(c1)OCO2)NCc1cccs1 | 88 | 90.5% (inactive) | 88% (inactive) | 93.2% (inactive) | 86.8% (inactive) | -7.04% (inactive) | 93.8 | 86.8 | -5.68% (inactive) | -1.64% (inactive)
26 | CCN1C(=O)/C(=C2\C=Cc3ccccc3N2CC)OC1=S | 95.5 | 100% (inactive) | 95.5% (inactive) | 85.9% (inactive) | 72% (inactive) | 7.3% (inactive) | 64.7 | 72 | -4.23% (inactive) | 2.33% (inactive)
27 | CN(C)c1ccc(NC(=O)CSCc2nc3c(nnn3Cc3ccc(F)cc3)c(=O)[nH]2)cc1 | 89.5 | 83.5% (inactive) | 89.5% (inactive) | 110% (inactive) | 94% (inactive) | 4.32% (inactive) | 89.7 | 94 | -6.49% (inactive) | 0% (inactive)
28 | CCc1nnc(NC(=O)c2ccc(S(=O)(=O)NCC(C)C)cc2)s1 | 92.5 | 89% (inactive) | 92.5% (inactive) | 100% (inactive) | 98.3% (inactive) | 1.11% (inactive) | 97.2 | 98.3 | -5.95% (inactive) | 0.16% (inactive)
29 | CC1CCN(S(=O)(=O)c2ccc3[nH]cc(C(=O)NCCN4CCOCC4)c(=O)c3c2)CC1 | 108 | 104% (inactive) | 108% (inactive) | 94% (inactive) | 96.4% (inactive) | 2.28% (inactive) | 94.1 | 96.4 | -6.67% (inactive) | -3.06% (inactive)
